Reference: PubChem BioAssay
Inconclusive results are not listed. Active and inactive are the calls of the source.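 How the source made its calls, unless noted: active means cell viability at or below a set limit in both duplicate runs, the limit being the all-compound median minus 4 SD (cut at about 23% in these data, passing the limit was not always enough); inconclusive means no clear call, values can overlap the other calls; inactive means the rest.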

What was measured:
[1] = OD615 S. cerevisiae growth inhibition, permissive medium, pilot counter-assay, permissive growth control for S. cerevisiae lifespan shortening project (AID 705;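 active means growth inhibition above 25% in both replicates, a cutoff set 3 SD above the mean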); settings: OD615, 24 h, at 10 µM, active compounds read high
In short: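 Material: engineered DeaD yeast; compound dosing: one dose 10 µM, DMSO 0.25% final; measure: yeast growth inhibition indicated by reduced 24 h OD615; detection: OD615 turbidity read; incubation: cells pre-grown 4 h, then 24 h compound exposure, 30 °C humidified; medium: permissive synthetic complete medium with raffinose and galactose carbon sources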

[2] = Restrictive medium S. cerevisiae growth inhibition, OD615, pilot screen of yeast lifespan reduction project, restrictive growth control (AID 706;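 active means growth inhibition above a set limit, 3 SD over mean compound inhibition, in both replicates, cut at about 43% in these data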;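 further: modified DeaD lifespan yeast strain shifted to restrictive glucose medium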); settings: OD615, 48 h, at 10 µM, active compounds read high
In short: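 material = engineered S. cerevisiae DeaD strain | medium = glucose-based CSMM-D restrictive medium | times = 4 h pre-incubation, 48 h exposure at 30 °C | technique = OD615 absorbance reading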

[3] = viability gain of MRP-1-high H69AR cells under doxorubicin, pilot screen, MRP-1 activator project, CellTiter-Glo, duplicate (AID 807;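 active means viability increase at or above a cutoff of the median across tested compounds plus 3 SD, cut at about 8.5% in these data, passing the limit was not always enough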;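 further: compound pretreatment 18-22 h then 72 h combined with doxorubicin; 0% = doxorubicin alone and 100% = vehicle without doxorubicin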); settings: H69AR viability with doxorubicin, CellTiter-Glo luminescence; at 10 µM; active compounds read high
[4] = growth suppression of beta-catenin knockout HCT116, pilot screen, human colon tumor cells (AID 823); settings: CellTiter-Glo, 60 h, at 10 µM, active compounds read low;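 further: 0% = wells killed by 20 µM Hyamine and 100% = untreated DMSO cell wells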
[5] = growth suppression of PTEN-deleted HCT116, pilot screen, cell-based, HCT116 clonal line, CellTiter-Glo (AID 824;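 active means viability at or below 27.92% in each of two runs, the all-compound median minus 4 SD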;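 further: 0% = 20 µM Hyamine control and 100% = vehicle cell control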); settings: 60 h, at 10 µM, active compounds read low
[6] = inhibitors of the yeast RAM network, pilot screen, dse1pr::URA3 reporter, 5-FOA selection (AID 869;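 active means inhibition over a set limit, the all-compound mean plus 3 SD, in both replicate runs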;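 further: 0% = DMSO wells with no growth and 100% = 10 µM 1-NA-PP1 with full growth; RAM network block rescues cells from 5-FOA so hits raise OD615 growth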); settings: S. cerevisiae dse1pr::URA3 5-FOA growth, OD615, 2 d; at 10 µM; active compounds read high; strain carries analog-sensitive mutant Cbk1 kinase
[7] = RAM signaling pathway blockade in yeast – S. cerevisiae, Pdr1DBD-CYC8 efflux-inhibited sensitized strain, primary screen (AID 1298;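 active means RAM network inhibition above 8.4% in each of two replicates, 3 SD over the compound average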;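 further: 0% = DMSO untreated cells without growth and 100% = 10 µM 1-NA-PP1 full growth; higher means more yeast growth rescued from 5-FOA killing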); settings: S. cerevisiae cbk1-as DSE1-URA3 strain, 5-FOA growth OD615, 2 d; at 50 µM; active compounds read high

Cc1nc2ccccc2c2oc(C(=O)NC3CC3)cc12
inactive: growth inhibition [1] -8% | growth inhibition [2] 5.36% | viability increase [3] -2.61% | viability [4] 112% | viability [5] 89.6% | inhibition [6] 0.79% | RAM network inhibition [7] -1.66%

Cc1nc(CNS(=O)(=O)c2ccc3c(c2)CCCC3)cs1
inactive: growth inhibition [1] -5.81% | growth inhibition [2] -2.64% | viability increase [3] -1.72% | viability [4] 96.7% | viability [5] 73.8% | inhibition [6] 1.51% | RAM network inhibition [7] 0.22%

Nc1ccc(Nc2ccccc2)c(Cl)c1
inactive: growth inhibition [1] -1.62% | growth inhibition [2] 19% | viability increase [3] -7.58% | viability [4] 94.7% | viability [5] 97.8% | inhibition [6] 2.79% | RAM network inhibition [7] 4.55%

CC1=C(C(N)=O)C(c2ccccc2)n2nc(-c3cccs3)nc2N1 (centres undefined)
inactive: growth inhibition [1] -9.84% | growth inhibition [2] 2.11% | viability increase [3] -3.8% | viability [4] 101% | viability [5] 93.8% | inhibition [6] 2.46% | RAM network inhibition [7] 3.65%

C=CCc1cccc2cc(C(=O)N(C)C)c(=O)oc12
inactive: growth inhibition [1] -7.92% | growth inhibition [2] -6.08% | viability increase [3] -1.06% | viability [4] 105% | viability [5] 93.8% | inhibition [6] 1.53% | RAM network inhibition [7] 2.04%

CCC(C)NC(=O)c1ccc(NC(=O)C2CCCO2)cc1 (centres undefined)
inactive: growth inhibition [1] -6.02% | growth inhibition [2] -6.03% | viability increase [3] 3.38% | viability [4] 100% | viability [5] 100% | inhibition [6] 4.56% | RAM network inhibition [7] 1.78%

C1CCc2c(nc3nnnn3c2N2CCOCC2)C1
inactive: growth inhibition [1] -0.9% | growth inhibition [2] 3.85% | viability increase [3] 1.82% | viability [4] 107% | viability [5] 98.4% | inhibition [6] 1.07% | RAM network inhibition [7] 5.8%

O=C(O)c1ccc(-n2cccc2)cc1O
inactive: growth inhibition [1] -2.21% | growth inhibition [2] -13.1% | viability increase [3] -1.52% | viability [4] 96.8% | viability [5] 101% | inhibition [6] 0.285% | RAM network inhibition [7] -0.83%

CCN1CCN(C(CNS(=O)(=O)c2ccc(OC)cc2)c2cccnc2)CC1 (centres undefined)
inactive: growth inhibition [1] -0.57% | growth inhibition [2] 8.5% | viability increase [3] -1.16% | viability [4] 105% | viability [5] 98.2% | inhibition [6] 3.57% | RAM network inhibition [7] 3.38%

CCc1ccc(S(=O)(=O)NCc2cn3c(C)csc3n2)s1
inactive: growth inhibition [1] 0.075% | growth inhibition [2] 5.25% | viability increase [3] -2.89% | viability [4] 102% | viability [5] 94.1% | inhibition [6] 0.37% | RAM network inhibition [7] 2.22%

CCCOc1nc2c(c(=O)n(C)c(=O)n2C)n1CCC
inactive: growth inhibition [1] -7.2% | growth inhibition [2] -10.2% | viability increase [3] -2.13% | viability [4] 82.2% | viability [5] 86.6% | inhibition [6] 1.4% | RAM network inhibition [7] -0.88%

COc1cccc(C2c3c(oc4ccccc4c3=O)C(=O)N2CCCN2CCOCC2)c1 (centres undefined)
inactive: growth inhibition [1] -10.5% | growth inhibition [2] -5.13% | viability increase [3] -3.16% | viability [4] 95.1% | viability [5] 93.1% | inhibition [6] 1.13% | RAM network inhibition [7] 2.84%

O=C(Nc1nnc(-c2cccs2)o1)c1cccc(C(F)(F)F)c1
inactive: growth inhibition [1] -14.9% | growth inhibition [2] 7.83% | viability increase [3] -0.12% | inhibition [6] 1.56% | RAM network inhibition [7] 3.02%
active: viability [4] 15.5% | viability [5] 19.5%

O=C(CCNS(=O)(=O)c1cccc2nsnc12)NCCC1=CCCCC1
inactive: growth inhibition [1] -8.97% | growth inhibition [2] -9.04% | viability increase [3] -2.88% | viability [4] 90.6% | viability [5] 94.8% | inhibition [6] 2.49% | RAM network inhibition [7] 6.94%

COc1ccc2[nH]c(C)c(CCN3C(=O)C4C5C=CC(C5)C4C3=O)c2c1 (centres undefined)
inactive: growth inhibition [1] -3.19% | growth inhibition [2] 5.9% | viability increase [3] -2.43% | viability [4] 106% | viability [5] 94.9% | inhibition [6] 0.285% | RAM network inhibition [7] 4.02%

Clc1cccc(CSc2nnc(-c3ccccn3)n2Cc2ccco2)c1
inactive: growth inhibition [1] -8.18% | growth inhibition [2] 21.1% | viability increase [3] -1.98% | viability [4] 71.4% | viability [5] 75.3% | inhibition [6] 1.69% | RAM network inhibition [7] 12.3%

CCOC(=O)N1CCC(NC(=O)C2CCCCN2S(=O)(=O)c2ccc(F)cc2)CC1 (centres undefined)
inactive: growth inhibition [1] -12.5% | growth inhibition [2] -1.21% | viability increase [3] -3.71% | viability [4] 94% | viability [5] 89.6% | inhibition [6] 0.405% | RAM network inhibition [7] -0.16%

COc1ccc(-n2cnnc2)cc1
inactive: growth inhibition [1] -1.44% | growth inhibition [2] -0.83% | viability increase [3] -2.88% | viability [4] 98.2% | viability [5] 101% | inhibition [6] 1.05% | RAM network inhibition [7] -0.78%

CCc1c(C)sc(NC(=O)c2cc(C)no2)c1C#N
inactive: growth inhibition [1] 1.33% | growth inhibition [2] 8.59% | viability increase [3] -0.5% | viability [4] 99% | viability [5] 93.4% | inhibition [6] 1.31% | RAM network inhibition [7] 6.13%

CC(=O)N1CCc2cc(C(=O)CN3CCC(C)CC3)ccc21
inactive: growth inhibition [1] -5.91% | growth inhibition [2] -4.73% | viability increase [3] -2.46% | viability [4] 104% | viability [5] 93.6% | inhibition [6] 1.56% | RAM network inhibition [7] 7.51%

COc1ccc(N2CCN(C3CC(=O)N(C)C3=O)CC2)cc1 (centres undefined)
inactive: growth inhibition [1] -3.33% | growth inhibition [2] 2.79% | viability increase [3] -0.79% | viability [4] 103% | viability [5] 100% | inhibition [6] 1.95% | RAM network inhibition [7] 4.13%

CC(C)CNS(=O)(=O)c1ccc(S(=O)(=O)N2CCN(CCC#N)CC2)cc1
inactive: growth inhibition [1] -11.7% | growth inhibition [2] -4.15% | viability increase [3] -0.2% | viability [4] 99.6% | viability [5] 103% | inhibition [6] 0.85% | RAM network inhibition [7] -0.19%

O=C(NC1CCN(C(=O)N2c3ccccc3Sc3ccccc32)CC1)c1ccco1
inactive: growth inhibition [1] -3.83% | growth inhibition [2] -13.8% | viability increase [3] -3.6% | viability [4] 65.1% | viability [5] 59.7% | inhibition [6] -0.48% | RAM network inhibition [7] 4.1%

Cc1noc(C)c1S(=O)(=O)NCc1ccc2c(c1)OCO2
inactive: growth inhibition [1] -1.3% | growth inhibition [2] -6.16% | viability increase [3] -1.12% | viability [4] 97.5% | viability [5] 93.6% | inhibition [6] 2.77% | RAM network inhibition [7] 0.27%

Cc1ccc(C)c(N2CCN(C(=O)CCc3nc4ccccc4[nH]3)CC2)c1
inactive: growth inhibition [1] 6.2% | growth inhibition [2] 7.36% | viability increase [3] 1.46% | viability [4] 80.9% | viability [5] 90.4% | inhibition [6] -0.165% | RAM network inhibition [7] -0.77%

CCOc1ccc(-n2c(SC(C)C(=O)OC)nc3c(c2=O)SCC3)cc1 (centres undefined)
inactive: growth inhibition [1] -6.67% | growth inhibition [2] -19.6% | viability increase [3] -1.08% | viability [4] 89.6% | viability [5] 92.2% | inhibition [6] 0.355% | RAM network inhibition [7] 5.59%

COc1ccc(-n2ncc3c(N(C)C4CCCCC4)ncnc32)cc1
inactive: growth inhibition [1] -13.1% | growth inhibition [2] -9.66% | viability increase [3] -3.73% | viability [4] 85.5% | viability [5] 77.9% | inhibition [6] 1.76% | RAM network inhibition [7] 4.58%

COCCCN1CC23C=CC(O2)C(C(=O)O)C3C1=O (centres undefined)
inactive: growth inhibition [1] 2.65% | growth inhibition [2] -2.98% | viability increase [3] -1.24% | viability [4] 102% | viability [5] 106% | inhibition [6] -0.105% | RAM network inhibition [7] 4.16%

CCC(C)NC(=O)Cn1cc2c(n1)CCC(C)C2 (centres undefined)
inactive: growth inhibition [1] -6.78% | growth inhibition [2] 6.43% | viability increase [3] -1.54% | viability [4] 103% | viability [5] 97.3% | inhibition [6] 0.14% | RAM network inhibition [7] 0.42%

CC(=O)N=C1SC2CS(=O)(=O)CC2N1c1c(Cl)cccc1Cl (centres undefined)
inactive: growth inhibition [1] 5.46% | growth inhibition [2] 3.7% | viability increase [3] -1.41% | viability [4] 99.4% | viability [5] 94.2% | inhibition [6] 0.405% | RAM network inhibition [7] -0.17%

Cc1cc2ncn(C(=O)c3c(-c4c(Cl)cccc4Cl)noc3C)c2cc1C
inactive: growth inhibition [1] 0.3% | growth inhibition [2] 5.04% | viability increase [3] -3.42% | viability [4] 95.5% | viability [5] 94.5% | inhibition [6] 1.99% | RAM network inhibition [7] 8.25%

O=C(NCC1COc2ccccc2O1)C1CCC(CNc2c(N3CCCCC3)c(=O)c2=O)CC1 (centres undefined)
inactive: growth inhibition [1] -8.76% | growth inhibition [2] -9.54% | viability increase [3] 0.01% | viability [4] 88.6% | viability [5] 86.4% | inhibition [6] 2.89% | RAM network inhibition [7] 4.02%

CCCC12CN3CC(CCC)(CN(C1)C3C(O)C(O)C(O)CO)C2=O (centres undefined)
inactive: growth inhibition [1] 4.31% | growth inhibition [2] 7.78% | viability increase [3] 0.62% | viability [4] 99.7% | viability [5] 100% | inhibition [6] 1.27% | RAM network inhibition [7] 3.47%

O=c1[nH]c(=S)[nH]nc1Cc1ccccc1
inactive: growth inhibition [1] -10% | growth inhibition [2] 13.4% | viability increase [3] -0.79% | viability [4] 101% | viability [5] 98.2% | inhibition [6] 0.12% | RAM network inhibition [7] 6.46%

O=c1[nH]c2c(s1)C=Nc1ccccc1N2
inactive: growth inhibition [1] -5.34% | growth inhibition [2] 3.4% | viability increase [3] -2.29% | viability [4] 89.9% | viability [5] 91.6% | inhibition [6] 1.6% | RAM network inhibition [7] 0.32%

c1ccc(Cn2nnc3c(N4CCOCC4)ncnc32)cc1
inactive: growth inhibition [1] -15.8% | growth inhibition [2] -25.2% | viability increase [3] -1.15% | viability [4] 92.7% | viability [5] 89.5% | inhibition [6] 0.93% | RAM network inhibition [7] -0.79%

CCC(=O)Nc1nc2ccccc2n1CCN1CCOCC1
inactive: growth inhibition [1] -9.48% | growth inhibition [2] -0.375% | viability increase [3] -2.15% | viability [4] 98.6% | viability [5] 99.3% | inhibition [6] -0.285% | RAM network inhibition [7] 5.41%
